In ChEMBL document CHEMBL4007442, “Discovery of a Potent and Selective Sphingosine Kinase 1 Inhibitor through the Molecular Combination of Chemotype-Distinct Screening Hits” (J Med Chem, 2017):

Key:
Sphingosine kinase 1 [1] = target: T1, Sphingosine kinase 1 (Homo sapiens, UniProt Q9NYA1); assay: Inhibition of human C-terminal His6-tagged SPHK1 expressed in fall armyworm sf9 cells assessed as reduction in S1P formation using sphingosine as substrate after 1 hr by FITC-based caliper assay
Sphingosine kinase 1 [2] = target: T1, Sphingosine kinase 1; assay: Inhibition of SPHK1 in human whole-blood using C17-sphingosine as substrate assessed as reduction in C17-S1P production preincubated for 30 mins followed by substrate addition measured after 10 mins by MS analysis
Sphingosine kinase 2 = target: T2, Sphingosine kinase 2 (Homo sapiens, UniProt Q9NRA0); assay: Inhibition of SPHK2 (unknown origin) by FITC-based caliper assay
T2 sequence (Q9NRA0 whole entry): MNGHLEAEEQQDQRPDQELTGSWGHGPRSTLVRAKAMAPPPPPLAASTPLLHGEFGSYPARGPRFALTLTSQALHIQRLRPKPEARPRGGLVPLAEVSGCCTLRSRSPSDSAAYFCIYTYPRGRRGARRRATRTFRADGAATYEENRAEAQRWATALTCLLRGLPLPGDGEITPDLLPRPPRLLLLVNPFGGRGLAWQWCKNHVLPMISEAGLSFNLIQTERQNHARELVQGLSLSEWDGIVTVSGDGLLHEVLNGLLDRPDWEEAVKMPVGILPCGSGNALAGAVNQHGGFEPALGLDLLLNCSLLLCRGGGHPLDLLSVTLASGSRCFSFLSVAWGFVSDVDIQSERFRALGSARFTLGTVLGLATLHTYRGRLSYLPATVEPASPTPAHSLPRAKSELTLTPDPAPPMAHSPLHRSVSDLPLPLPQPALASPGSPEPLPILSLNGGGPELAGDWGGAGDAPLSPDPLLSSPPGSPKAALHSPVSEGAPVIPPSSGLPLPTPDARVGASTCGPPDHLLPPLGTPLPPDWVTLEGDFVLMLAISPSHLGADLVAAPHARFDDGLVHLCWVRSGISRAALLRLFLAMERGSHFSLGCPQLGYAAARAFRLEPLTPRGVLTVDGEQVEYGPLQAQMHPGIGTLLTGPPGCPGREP
Procedure, shortened: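 Recombinant SphK2 enzyme assay measuring FITC-S1P formation, with product resolved by microfluidic mobility-shift separation. Dose-response gives IC50. Reported values are the mean of two or more independent assays.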

Sphingosine kinase 1 [3] = target: T1, Sphingosine kinase 1; assay: Inhibition of SPHK1 in human MDA1483 cells using C17-sphingosine as substrate assessed as reduction in C17-S1P formation preincubated for 30 mins with substrate measured after 15 mins by LC-MS analysis; format: cell-based
Sphingosine kinase 1 [4] = target: T1, Sphingosine kinase 1; assay: Inhibition of human C-terminal His6-tagged SPHK1 expressed in fall armyworm sf9 cells assessed as reduction in ADP formation using sphingosine as substrate preincubated for 15 mins followed by substrate addition after 1 hr by transcreener-based fluorescence polarization assay
Sphingosine kinase 1 [5] = target: Sphingosine kinase 1 (Homo sapiens, UniProt Q9NYA1, S225A); assay: Binding affinity to human C-terminal His6-tagged SPHK1 S225A mutant expressed in fall armyworm sf9 cells after 1 hr by ITC analysis
Sphingosine kinase 1 (Homo sapiens, UniProt Q9NYA1, S225A), sequence (Q9NYA1 whole entry S225A): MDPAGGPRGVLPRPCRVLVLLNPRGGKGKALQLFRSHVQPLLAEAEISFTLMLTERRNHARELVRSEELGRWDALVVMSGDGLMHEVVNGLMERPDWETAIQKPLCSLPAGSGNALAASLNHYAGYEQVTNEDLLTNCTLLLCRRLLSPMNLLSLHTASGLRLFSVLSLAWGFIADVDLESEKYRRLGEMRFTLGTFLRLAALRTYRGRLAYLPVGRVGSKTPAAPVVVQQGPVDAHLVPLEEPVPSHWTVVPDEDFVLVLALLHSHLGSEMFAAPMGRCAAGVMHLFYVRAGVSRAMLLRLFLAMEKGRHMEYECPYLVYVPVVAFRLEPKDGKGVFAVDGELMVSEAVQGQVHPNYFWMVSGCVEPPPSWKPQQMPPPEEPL

[6] = Solubility of the compound; format: physicochemical
[7] = target: Sphingosine 1-phosphate receptor 3 (Homo sapiens, UniProt Q99500); assay: Binding affinity to S1PR3 (unknown origin)
Sphingosine 1-phosphate receptor 3, sequence (Q99500 whole entry): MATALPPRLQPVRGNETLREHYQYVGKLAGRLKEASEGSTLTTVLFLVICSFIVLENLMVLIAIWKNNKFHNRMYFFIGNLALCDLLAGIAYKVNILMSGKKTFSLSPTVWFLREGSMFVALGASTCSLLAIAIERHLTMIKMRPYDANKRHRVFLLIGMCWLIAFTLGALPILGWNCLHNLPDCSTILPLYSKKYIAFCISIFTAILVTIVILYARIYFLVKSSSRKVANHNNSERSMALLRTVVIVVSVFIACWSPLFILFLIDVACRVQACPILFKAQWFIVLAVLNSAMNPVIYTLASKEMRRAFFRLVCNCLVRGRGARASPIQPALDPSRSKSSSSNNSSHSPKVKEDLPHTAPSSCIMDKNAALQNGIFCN

[8] = Cytotoxicity in human MDA1483 cells at 50 uM by MTT assay; format: cell-based; details: mda1483, 50 µM
[9] = target: Sphingosine 1-phosphate receptor 5 (Homo sapiens, UniProt Q9H228); assay: Binding affinity to S1PR5 (unknown origin)
Sphingosine 1-phosphate receptor 5, sequence (Q9H228 whole entry): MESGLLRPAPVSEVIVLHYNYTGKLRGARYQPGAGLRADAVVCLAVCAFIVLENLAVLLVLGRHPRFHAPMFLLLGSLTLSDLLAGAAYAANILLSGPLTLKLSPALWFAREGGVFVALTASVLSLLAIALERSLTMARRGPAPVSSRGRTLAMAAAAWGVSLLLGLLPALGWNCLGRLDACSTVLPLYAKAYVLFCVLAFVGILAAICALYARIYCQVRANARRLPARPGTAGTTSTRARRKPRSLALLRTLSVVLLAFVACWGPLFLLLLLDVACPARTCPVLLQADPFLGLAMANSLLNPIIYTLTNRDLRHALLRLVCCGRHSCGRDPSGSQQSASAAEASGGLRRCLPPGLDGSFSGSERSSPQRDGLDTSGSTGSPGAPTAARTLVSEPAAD

T1 sequence (Q9NYA1 whole entry): as the sequence (Q9NYA1 whole entry S225A) above, with A225S counted along it

Row | SMILES | IC50 (Sphingosine kinase 1 [1]) [nM] | IC50 (Sphingosine kinase 1 [2]) [nM] | IC50 (Sphingosine kinase 2) [nM] | IC50 (Sphingosine kinase 1 [3]) [nM] | IC50 (Sphingosine kinase 1 [4]) [nM] | Kd (Sphingosine kinase 1 [5]) [nM] | solubility [6] | IC50 [7] [nM] | Activity [8] | IC50 [9] [nM]
1 | Cc1nc(-c2cccc(OCc3ccc(CN4CCC[C@@H]4CO)cc3)c2)no1 | 25 | 173 | 2.4 | 1.7 | 4.5 | – | – | – | – | –
2 | Cc1cc(CS(=O)(=O)c2ccccc2)cc(OCc2ccc(CN3C[C@@H](O)[C@@H](O)C3)cc2)c1 | 3.9 | 38 | 7230 | 1 | 3.9 | – | – | – | – | –
3 | O=C(Nc1cccc(OCc2ccc(CN3CCC[C@@H]3CO)cc2)c1)c1ccccc1 | 9820 | > 8800 | 145 | 1200 | 3670 | – | – | – | – | –
4 | OC[C@H]1CCCN1Cc1ccc(COc2cccc(C3CCCCC3)c2)cc1 | < 1.7 | 1.5 | < 1.7 | 0.03 | 0.7 | – | – | – | – | –
5 | Cc1nc2ccc(-c3ccc(CN4CCC[C@@H]4CO)cc3)cc2n1Cc1ccccc1 | – | – | – | 250 | 440 | – | – | – | – | –
6 | Cc1nc2ccc(-c3ccc(CN4CCC[C@@H]4CO)cc3)cc2n1C[C@@H]1CCCO1 | 12700 | – | > 100000 | 2100 | 4600 | 12000 | – | – | – | –
7 | Cc1nc2ccc(-c3ccc(CN4CCC[C@@H]4CO)cc3)cc2n1CC(C)C | – | – | – | 440 | 290 | – | – | – | – | –
8 | O=S(=O)(Cc1cccc(OCc2ccc(CN3CCC[C@@H]3CO)cc2)c1)c1ccccc1 | 2.4 | 35 | 164 | 0.3 | 2 | – | – | – | – | –
9 | Cc1cc(CS(=O)(=O)c2ccccc2)cc(OCc2ccc(CN3CC[C@H](O)C3)cc2)c1 | 2.6 | 5.2 | 443 | 0.03 | 3 | – | – | – | – | –
10 | Cc1cc(CS(=O)(=O)c2ccccc2)cc(OCc2ccc3[nH]c(N)nc3c2)c1 | 1400 | – | 39600 | 180 | 1700 | – | Insoluble | > 10000 | Non-Toxic | > 10000
11 | Cc1nc2ccc(-c3ccc(CN4CCC[C@@H]4CO)cc3)cc2n1CC1CCCC1 | – | – | – | 10 | 11 | – | – | – | – | –
12 | Cc1nc2ccc(-c3ccc(CN4CCC[C@H]4CO)cc3)cc2n1C[C@@H]1CCCO1 | > 100000 | – | > 100000 | > 100000 | > 100000 | – | – | – | – | –
13 | Cc1nc2ccc(-c3ccc(CN4CCC[C@@H]4CO)cc3)cc2n1CCC(C)C | – | – | – | 4 | 7 | – | – | – | – | –
14 | Cc1nc2ccc(-c3ccc(CN4CCC[C@@H]4CO)cc3)cc2n1C[C@H]1CCCO1 | 870 | – | 46000 | 81 | 190 | 2900 | – | – | – | –
15 | CS(=O)(=O)Cc1cccc(OCc2ccc(CN3CCC[C@@H]3CO)cc2)c1 | – | – | – | 519 | 439 | – | – | – | – | –
16 | Cc1nc2ccc(-c3ccc(CN4CCCC4)cc3)cc2n1C[C@H]1CCCO1 | – | – | – | – | > 100000 | – | – | – | – | –
17 | CC(C)c1cccc(OCc2ccc(CN3CCC[C@@H]3CO)cc2)c1 | 4.8 | 19 | < 1.7 | 0.6 | 0.8 | – | – | – | – | –
18 | Cc1cc(CS(=O)(=O)c2ccccc2)cc(OCc2ccc(CN3C[C@@H](O)[C@H](O)C3)cc2)c1 | 2 | 6.4 | 465 | 0.17 | 2 | – | – | – | – | –
19 | O=S(=O)(Cc1cccc(OCc2ccc(CN3CCC[C@@H]3CO)cc2)c1)C1CC1 | 40.4 | 1470 | 164 | 1.7 | 10 | – | – | – | – | –
20 | Cc1cc(CS(=O)(=O)c2ccccc2)cc(OCc2ccc(CN3CC[C@@H](O)C3)cc2)c1 | – | – | – | 30 | 28 | – | – | – | – | –
21 | Cc1nc2ccc(-c3ccc(CN4CCC[C@@H]4CO)cc3)cc2n1CCC1CCC1 | – | – | – | 4 | 8 | – | – | – | – | –
22 | Cc1nc2ccc(-c3ccc(CN4CCC[C@H]4CO)cc3)cc2n1C[C@H]1CCCO1 | > 100000 | – | > 100000 | 9800 | 31000 | – | – | – | – | –
23 | Cc1cc(CS(=O)(=O)c2ccccc2)cc(OCc2ccc3[nH]cnc3c2)c1 | 48000 | – | – | 27000 | 48000 | – | – | – | – | –
24 | Cc1cc(CS(=O)(=O)c2ccccc2)cc(OCc2ccc(CNCCO)cc2)c1 | 14.6 | – | 35100 | 3.5 | 5.3 | – | – | – | – | –
